Experimental data taken from ChEMBL document CHEMBL1156776, “Hybrid inhibitors of phosphatidylinositol 3-kinase (PI3K) and the mammalian target of rapamycin (mTOR): design, synthesis, and superior antitumor activity of novel wortmannin-rapamycin conjugates” (J Med Chem, 2010).
The source made the active and inactive calls. The rule behind the calls is not given here.

Columns and labels:
[1] = target: Serine/threonine-protein kinase mTOR (Homo sapiens) (UniProt P42345); assay: Inhibition of mTOR
[2] = Inhibition of PI3K
Plasma [3] = assay: Stability in human plasma after 5 hrs; type: ADME, cell-free
Plasma [4] = assay: Stability in rat plasma after 5 hrs; type: ADME, cell-free
Plasma [5] = assay: Stability in mouse plasma after 5 hrs; type: ADME, cell-free
[6] = Stability in mouse plasma assessed as compound remaining after 120 mins relative to basal level; type: ADME, cell-free; details: read-out: Stability
Procedure, shortened: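 Compound was incubated in heparinized plasma at 37 °C for 2 h. Samples taken at various time points were quenched with acetonitrile, dried under nitrogen and reconstituted in methanol/water 20:80. Intact compound was quantified by LC/MS.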

U-87MG ATCC = assay: Antitumor activity against human U87MG cells xenografted in nude mouse assessed as tumor growth inhibition at 3 mg/kg, iv once weekly; type: functional, organism-based; parameters: dose 3 mg/kg
Procedure, shortened: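 U87MG glioma xenografts in nude mice were staged and randomized (n = 10). Dosing was iv once weekly in D5W (days 0, 6 or days 0, 6, 13), with vehicle controls. Tumor volume was measured twice weekly.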

Plasma [7] = assay: Stability in mouse plasma in presence of esterase inhibitor sodium fluoride; type: ADME, cell-free
Procedure, shortened: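 Compound was incubated in nude mouse plasma or whole blood at 37 °C for 2 h, with heparin or sodium fluoride/EDTA as anticoagulant. Time-point samples were quenched with acetonitrile, dried, reconstituted and analysed by LC/MS for parent and hydrolysis products.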

[8] = Solubility at pH 7.4; type: physicochemical; details: buffer
HT-29 = assay: Antitumor activity against human HT-29 cells xenografted in nude mouse assessed as tumor growth inhibition at 5 mg/kg, iv once weekly; type: functional, organism-based; parameters: dose 5 mg/kg
Procedure, shortened: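 HT29 cells from ATCC, cultured by standard methods, grown as tumors in nude mice and randomized into groups (n = 10). Agent formulated in 5% dextrose in water and given iv once weekly. Vehicle-dosed controls. Tumor growth was monitored and analyzed as previously described.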

inhibition [1] | inhibition [2] | Stability (Plasma [3]) | Stability (Plasma [4]) | Stability (Plasma [5]) | remaining at 2 h [6] [%] | Stability (Plasma [7]) | SMILES | Activity (U-87MG ATCC) | solubility [8] [µg/mL] | Activity (HT-29)
inactive | inactive | – | – | – | – | – | COC[C@H]1OC(=O)/C(=C\N(C)CCCN(C)C)C2=C(O)C(=O)C3=C([C@H](OC(C)=O)C[C@]4(C)[C@@H](OC(=O)CCCCCCC(=O)O[C@H]5CC[C@H](C[C@@H](C)[C@@H]6CC(=O)[C@H](C)/C=C(\C)[C@@H](O)[C@@H](OC)C(=O)[C@H](C)C[C@H](C)/C=C/C=C/C=C(\C)[C@@H](OC)C[C@@H]7CC[C@@H](C)[C@@](O)(O7)C(=O)C(=O)N7CCCC[C@H]7C(=O)O6)CC5)CC[C@@H]34)[C@]21C | – | – | –
inactive | inactive | Stable | Stable | Stable | – | – | C=CCN(/C=C1\C(=O)O[C@H](COC)[C@@]2(C)C1=C(O)C(=O)C1=C2[C@H](OC(C)=O)C[C@]2(C)[C@@H](OC(=O)CCCCCCC(=O)O[C@@H]3CC[C@@H](C[C@@H](C)[C@@H]4CC(=O)[C@H](C)/C=C(\C)[C@@H](O)[C@@H](OC)C(=O)[C@H](C)C[C@H](C)/C=C/C=C/C=C(\C)[C@@H](OC)C[C@@H]5CC[C@@H](C)[C@@](O)(O5)C(=O)C(=O)N5CCCC[C@H]5C(=O)O4)C[C@H]3OC)CC[C@@H]12)CC=C | – | – | –
inactive | inactive | – | – | – | 15 | Stable | COC[C@H]1OC(=O)/C(=C\N(C)CCCN(C)C)C2=C(O)C(=O)C3=C([C@H](OC(C)=O)C[C@]4(C)[C@@H](OC(=O)CCC(=O)O[C@@H]5CC[C@@H](C[C@@H](C)[C@@H]6CC(=O)[C@H](C)/C=C(\C)[C@@H](O)[C@@H](OC)C(=O)[C@H](C)C[C@H](C)/C=C/C=C/C=C(\C)[C@@H](OC)C[C@@H]7CC[C@@H](C)[C@@](O)(O7)C(=O)C(=O)N7CCCC[C@H]7C(=O)O6)C[C@H]5OC)CC[C@@H]34)[C@]21C | Active | – | –
inactive | inactive | Stable | Stable | Stable | – | – | C=CCN(/C=C1\C(=O)O[C@H](COC)[C@@]2(C)C1=C(O)C(=O)C1=C2[C@H](OC(C)=O)C[C@]2(C)[C@@H](OC(=O)CCCCCCC(=O)O[C@H]3CC[C@H](C[C@@H](C)[C@@H]4CC(=O)[C@H](C)/C=C(\C)[C@@H](O)[C@@H](OC)C(=O)[C@H](C)C[C@H](C)/C=C/C=C/C=C(\C)[C@@H](OC)C[C@@H]5CC[C@@H](C)[C@@](O)(O5)C(=O)C(=O)N5CCCC[C@H]5C(=O)O4)CC3)CC[C@@H]12)CC=C | – | – | –
– | – | – | – | – | – | – | COC[C@H]1OC(=O)/C(=C\N(C)CCCN(C)C)C2=C(O)C(=O)C3=C([C@H](OC(C)=O)C[C@]4(C)[C@@H](O)CC[C@@H]34)[C@]21C | – | > 10000 | inactive
